Source: article PMC9924909 (Brain, 2022)
Values joined by “and” are separate entries in the source; they are usually repeats but may differ in a detail not shown here. Equal values may be shown once.

Tests used:
Type in all cases: in vivo, human
adults with GD3 [1] = test: Horizontal and vertical saccadic eye movements; conditions: after 1 year; horizontal or vertical velocity and amplitude
Method in brief: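 Horizontal and vertical saccades recorded non-invasively and assessed by a central reader. Eye-position and target traces were filtered to give eye velocity. Saccades were detected by velocity criteria, and amplitude, duration and peak velocity were derived. Patients took oral test compound 15 mg once daily on top of maintenance IV enzyme replacement for 1 year.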

glucosylceramide = test: Glucosylceramide concentration in plasma and CSF, LEAP trial
Method in brief: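 CSF collected by lumbar puncture at baseline and Weeks 1, 4, 26, 52; plasma at baseline and Weeks 1, 4, 12, 26, 39, 52. Dosing was oral test compound 15 mg once daily with maintenance IV enzyme replacement. LLOQ: glucosylceramide 0.1 μg/ml plasma, 2.0 ng/ml CSF; glucosylsphingosine 5.0 ng/ml plasma, 5 pg/ml CSF. Change from baseline summarised as median percentage with interquartile range and 95% CI.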

adults with GD3 [2] = test: Trail Making Test
Method in brief: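 Neurocognition measured with the Trail Making Test: Part A (timed visual search and psychomotor speed) and Part B (set-shifting, executive component). Trail B minus Trail A time was derived to remove graphomotor and visual-scanning variance. Baseline versus Week 52 under oral test compound 15 mg once daily plus maintenance IV enzyme replacement.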

[3] = baseline to Week 52, 11 patients
[4] = individual patients, baseline to Week 52

For `CC(C)(NC(=O)O[C@@H]1CN2CCC1CC2)c1csc(-c2ccc(F)cc2)n1` [Venglustat], the “treatment effect on saccadic eye movements” value (adults with GD3 [1]) was “no clear evidence of a treatment effect”, the “median glucosylceramide reduction in CSF” value (glucosylceramide; [3]) was 81% and the “median glucosylceramide reduction in plasma” value (glucosylceramide; [3]) was 78%. The “Glucosylceramide concentration, CSF, Change” value (glucosylceramide; [4]) was −4.04 ng/ml and −4.95 ng/ml and −8.95 ng/ml and +1.64 ng/ml and −4.17 ng/ml and −4.7 ng/ml and −3.32 ng/ml and −3.53 ng/ml and −7.02 ng/ml and −13.3 ng/ml, the “Glucosylceramide concentration, CSF, Percentage change” value (glucosylceramide; [4]) was −80.2% and −83.2% and −80.6% and +37.1% and −80.7% and −82.5% and −47.4% and −77.9% and −76.9% and −87.5% and −93% and the “Glucosylceramide concentration, Plasma, Change” value (glucosylceramide; [4]) was −4.31 μg/ml and −5.49 μg/ml and −4.7 μg/ml and +1.14 μg/ml and −3.97 μg/ml and −2.24 μg/ml and −5.31 μg/ml and −4.19 μg/ml and −3.68 μg/ml and −6.69 μg/ml. The “Glucosylceramide concentration, Plasma, Percentage change” value (glucosylceramide; [4]) was −82.5% and −78.4% and −71.6% and +13.7% and −78.2% and −85.9% and −45.8% and −84% and −80.3% and −77% and −85.1%, the “time to complete TMT Trail A at Week 52, mean (SD)” value (adults with GD3 [2]; baseline 54.4 (47.5) s) was 53.5 (43.1) s and the “time to complete Trail B minus Trail A at Week 52, mean” value (adults with GD3 [2]; baseline 99.3 s) was 61.7 s. The “time to complete TMT Trail B at Week 52, mean (SD)” value (adults with GD3 [2]; baseline 153.6 (149.4)) was 115.3 (76.8) seconds, the “patients with reduction in Trail B minus Trail A time” value (adults with GD3 [2]; baseline to Week 52) was 7 of 11 and the “time to complete TMT Trail A, mean change” value (adults with GD3 [2]; baseline to Week 52, 95% CI: −21.0 to 19.4) was -0.8 s. For the same compound, the “time to complete Trail B minus Trail A, mean change” value (adults with GD3 [2]; baseline to Week 52, 95% CI: −88.1 to 13.0) was -37.5 s, the “time to complete TMT Trail B, mean change” value (adults with GD3 [2]; baseline to Week 52, 95% CI: −104.8 to 28.1) was -38.4 s and the “patients with reduction in TMT Trail B time” value (adults with GD3 [2]; baseline to Week 52, marked reduction) was 8 of 11. For the same compound, the “patients with reduction in TMT Trail A time” value (adults with GD3 [2]; baseline to Week 52, minor reduction) was 5 of 11.
